The values below come from ChEMBL document CHEMBL3098016, “Biphenyl derivatives incorporating urea unit as novel VEGFR-2 inhibitors: design, synthesis and biological evaluation” (Bioorg Med Chem, 2014).

pIC50: −log10 of the molar value. Some results are limits rather than exact numbers.

In general, pIC50 refers to the negative decadic logarithm of the IC50, by convention in mol/L.

Assay [1] addresses Vascular endothelial growth factor receptor 2 (Homo sapiens, UniProt P35968). Put plainly: Inhibition of VEGFR2 (unknown origin) after 30 mins by HTRF assay. (In general: In TR-FRET formats the signal depends on donor and acceptor labels being close together.)
Another assay relates to LoVo. Put plainly: Antiproliferative activity against human LoVo cells after 48 hrs by MTT assay.
The subject of the next assay is K562. Put plainly: Antiproliferative activity against human K562 cells after 48 hrs by MTT assay. The settings on record: K562, 48 h.
A short description of assay [2]: Antiproliferative activity against human SH-SY5Y cells after 48 hrs by MTT assay. A general note: Tetrazolium dyes change colour on reduction, which living cells bring about.
Assay [3] in a line: Antiproliferative activity against human SGC7901 cells after 48 hrs by MTT assay. The settings on record: SGC-7901, 48 h.
Another assay relates to MDA-MB-231. Put plainly: Antiproliferative activity against human MDA-MB-231 cells after 48 hrs by MTT assay. In kind it is functional, cell-based. The settings on record: MDA-MB-231, 48 h. The method, boiled down: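 Cells in exponential growth plated at 1 × 10⁴ cells/well and incubated 24 h at 37 °C. Compounds were then added at various concentrations for 48 h. MTT (5 mg/mL) was added, followed by 4 h at 37 °C. Supernatant was removed and formazan dissolved in DMSO, with absorbance read at 490 nm. IC50 in µM.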

Vascular endothelial growth factor receptor 2, sequence (P35968 whole entry): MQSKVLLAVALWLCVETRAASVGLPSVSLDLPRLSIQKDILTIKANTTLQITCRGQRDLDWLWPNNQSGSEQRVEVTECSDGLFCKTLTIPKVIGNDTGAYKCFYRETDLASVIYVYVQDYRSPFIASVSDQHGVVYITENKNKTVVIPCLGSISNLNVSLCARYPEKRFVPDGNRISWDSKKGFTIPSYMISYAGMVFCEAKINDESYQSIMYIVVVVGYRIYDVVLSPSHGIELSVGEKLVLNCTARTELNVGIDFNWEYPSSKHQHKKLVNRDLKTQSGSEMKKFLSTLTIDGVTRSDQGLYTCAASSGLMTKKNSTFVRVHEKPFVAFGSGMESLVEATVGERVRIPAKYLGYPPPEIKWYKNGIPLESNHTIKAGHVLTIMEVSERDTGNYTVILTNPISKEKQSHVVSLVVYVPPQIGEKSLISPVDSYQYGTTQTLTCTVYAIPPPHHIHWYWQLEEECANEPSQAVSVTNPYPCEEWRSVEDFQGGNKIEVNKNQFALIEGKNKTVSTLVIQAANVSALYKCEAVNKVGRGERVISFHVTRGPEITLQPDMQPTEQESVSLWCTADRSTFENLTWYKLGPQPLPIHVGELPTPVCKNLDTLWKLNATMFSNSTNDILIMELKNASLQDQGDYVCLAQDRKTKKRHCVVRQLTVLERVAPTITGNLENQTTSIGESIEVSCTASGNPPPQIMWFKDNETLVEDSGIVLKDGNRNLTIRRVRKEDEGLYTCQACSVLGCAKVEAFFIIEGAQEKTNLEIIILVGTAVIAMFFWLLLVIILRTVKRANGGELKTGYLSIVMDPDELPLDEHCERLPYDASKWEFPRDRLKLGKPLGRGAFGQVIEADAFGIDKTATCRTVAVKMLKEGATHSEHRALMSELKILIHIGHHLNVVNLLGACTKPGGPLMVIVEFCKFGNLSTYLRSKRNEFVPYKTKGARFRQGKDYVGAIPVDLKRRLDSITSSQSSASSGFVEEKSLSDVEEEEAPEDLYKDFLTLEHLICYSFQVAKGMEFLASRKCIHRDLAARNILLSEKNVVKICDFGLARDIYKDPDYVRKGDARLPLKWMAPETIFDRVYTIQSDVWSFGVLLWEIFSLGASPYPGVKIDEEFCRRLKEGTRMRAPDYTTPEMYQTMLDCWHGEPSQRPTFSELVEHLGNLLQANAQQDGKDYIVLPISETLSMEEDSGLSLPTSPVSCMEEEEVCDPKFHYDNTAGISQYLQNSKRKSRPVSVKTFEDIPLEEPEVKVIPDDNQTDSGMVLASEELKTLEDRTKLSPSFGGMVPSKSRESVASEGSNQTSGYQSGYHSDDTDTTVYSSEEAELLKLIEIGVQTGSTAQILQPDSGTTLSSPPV

As to `COc1cc(-c2cc(NC(=O)Nc3ccc(OCCN4CCOCC4)cc3)cc(OC)c2OC)ccc1C(C)=O`, in assay [1], the pIC50 was < 6.52.
Still for that read-out and setting: then `COc1cc(-c2cc(NC(=O)Nc3cc(OCCN4CCCCC4)ccc3C)cc(OC)c2OC)ccc1C(C)=O`, with < 6.52; and `COc1cc(-c2cc(NC(=O)Nc3ccc(OCCN(C)C)cc3)cc(OC)c2OC)ccc1C(C)=O`, with < 6.52; and `COc1cc(-c2cc(NC(=O)Nc3ccc(OCCN(C)C)cc3C)cc(OC)c2OC)ccc1C(C)=O`, with < 6.52.
Take `CCN(CC)CCOc1ccc(NC(=O)Nc2cc(OC)c(OC)c(-c3ccc(C(C)=O)c(OC)c3)c2)cc1`: in assay [1], the pIC50 was < 6.52.
On the same count and under the same terms, then `CCN(CC)CCOc1ccc(NC(=O)Nc2cc(OC)c(OC)c(-c3ccc(/C(C)=N/O)c(OC)c3)c2)c(C)c1`, with < 6.52.
Regarding `COc1cc(-c2cc(NC(=O)Nc3ccc(OCCCN4CCOCC4)cc3)cc(OC)c2OC)ccc1C(C)=O`, the negative-log IC50 (pIC50) was 4.95 with LoVo, 5.65 with K562, 4.98 in assay [2] and 4.09 in assay [3].
Turning to `CNC(=O)c1cc(Oc2ccc(NC(=O)Nc3ccc(Cl)c(C(F)(F)F)c3)cc2)ccn1` [SORAFENIB], the pIC50 in the assay with LoVo was 5.18; in the assay on MDA-MB-231, 4.46; in the assay on K562, 6.07; in assay [2], 5.24; in assay [3], 4.00.
